Experiments:
THP-1 = test: Inhibition of LPS-stimulated TNFalpha production in THP1 cells; assay type: functional, cell-based; conditions: Homo sapiens
How it was run: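 Human monocytic THP-1 cells, 2.0 · 10⁵/well, cultured in duplicate, preincubated 15 min with or without a range of inhibitor concentrations. TNF-α release then stimulated with LPS at 2 µg/ml. Secreted TNF-α measured by ELISA 4 h after stimulation. Cell viability after the 4 h incubation checked by MTS assay.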

[1] = Metabolic stability in Sprague-Dawley rat liver microsomes assessed as percent loss after 4 hrs; assay type: ADME, Microsome; conditions: hepatocytes, in the assay text read “hepatocytes” for “liver microsomes”, read-out: Activity
How it was run: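 Plated Sprague–Dawley rat hepatocytes, not microsomes, with matrigel blank plates. Test compound incubated at 37 °C in triplicate, sampled at 0, 2 and 4 h. Samples pooled after incubation into a multi-compound set, internal standard added, reverse-phase LC/MS/MS. The compound/internal-standard area ratio at 4 h divided by the 0 h ratio gives percent loss.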

[2] = Bioavailability in rat; assay type: ADME, organism-based; conditions: in vivo
[3] = Half life in rat; assay type: ADME, organism-based; conditions: in vivo

| SMILES | IC50 (THP-1) | also measured |
| --- | --- | --- |
| CCn1c([S+]([O-])c2ccccc2Cl)nc2cnc(Oc3c(F)cccc3F)nc21 (configuration not stated) | > 1000 nM | – |
| CCCCn1c(Nc2ccccc2Cl)nc2cnc(Nc3c(F)cccc3F)nc21 | 798 nM | – |
| Cn1c(Nc2ccccc2Cl)nc2cnc(Nc3ccc(F)cc3F)nc21 | 6560 nM | – |
| CCn1c(Oc2ccccc2Cl)nc2cnc(Oc3c(F)cccc3F)nc21 | 86 nM | – |
| CC(C)n1c(Nc2ccccc2F)nc2cnc(Oc3c(F)cccc3F)nc21 | 4 nM | metabolised at 4 h [1]: 61%; bioavailability [2]: 9%; half-life [3]: 1.5 h |
| CCn1c(Nc2ccccc2C)nc2cnc(Oc3c(F)cccc3F)nc21 | 48 nM | metabolised at 4 h [1]: 56%; bioavailability [2]: 9%; half-life [3]: 1.5 h |
| CC(C)n1c(Nc2ccccc2Cl)nc2cnc(Nc3c(F)cccc3F)nc21 | 630 nM | – |
| CCn1c(Nc2ccccc2Cl)nc2cnc(Oc3c(F)cccc3F)nc21 | 69 nM | – |
| Fc1cccc(F)c1Nc1ncc2nc(Nc3ccccc3Cl)n(C3CC3)c2n1 | > 1000 nM | – |
| CCn1c(Nc2ccccc2O)nc2cnc(Oc3c(F)cccc3F)nc21 | 906 nM | – |
| Cn1c(NC(=O)c2ccccc2Cl)nc2cnc(NC3CCOCC3)nc21 | > 10000 nM | – |
| CCn1c(C(=O)c2ccccc2Cl)nc2cnc(Oc3c(F)cccc3F)nc21 | 4 nM | metabolised at 4 h [1]: 82% |
| CCn1c(Nc2ccccc2Cl)nc2cnc(Nc3c(F)cccc3F)nc21 | 542 nM | – |
| CC(C)n1c(C(=O)c2ccccc2Cl)nc2cnc(Oc3c(F)cccc3F)nc21 | 650 nM | – |
| CCn1c(Nc2ccccc2Cl)nc2cnc(Nc3ccccc3F)nc21 | 2110 nM | – |
| C[C@H](Nc1ncc2nc(NCCc3ccccc3Cl)n(C)c2n1)C(C)(C)O | > 10000 nM | – |
| Cn1c(Nc2ccccc2Cl)nc2cnc(NC3CCOCC3)nc21 | 6580 nM | – |

| SMILES | IC50 (THP-1) | also measured |
| --- | --- | --- |
| CCn1c(Nc2ccccc2F)nc2cnc(Oc3c(F)cccc3F)nc21 | 35 nM | metabolised at 4 h [1]: 65% |
| CCn1c(Nc2cccc(Cl)c2Cl)nc2cnc(Oc3c(F)cccc3F)nc21 | 300 nM | – |
| C[C@H](Nc1ncc2nc(NCc3ccccc3Cl)n(C)c2n1)C(C)(C)O | > 10000 nM | – |
| CCn1c(Sc2ccccc2Cl)nc2cnc(Oc3c(F)cccc3F)nc21 | 14 nM | metabolised at 4 h [1]: 75% |
| C[C@H](Nc1ncc2nc(Nc3ccccc3Cl)n(C)c2n1)C(C)(C)O | 3170 nM | – |
| Cn1c(Nc2ccccc2Cl)nc2cnc(Nc3c(F)cccc3F)nc21 | 1540 nM | – |
| CCn1c(Nc2ccc(C)cc2Cl)nc2cnc(Oc3c(F)cccc3F)nc21 | 273 nM | – |
| Cn1c(Nc2ccccc2Cl)nc2cnc(Nc3ccccc3F)nc21 | 10000 nM | – |
| CCn1c(Nc2ccc(F)cc2Cl)nc2cnc(Oc3c(F)cccc3F)nc21 | 237 nM | – |
| CCn1c(Nc2ccccc2N)nc2cnc(Oc3c(F)cccc3F)nc21 | 473 nM | – |
| CCn1c(Nc2ccccc2OC)nc2cnc(Oc3c(F)cccc3F)nc21 | 2050 nM | – |
| CCn1c(Nc2c(Cl)cccc2Cl)nc2cnc(Oc3c(F)cccc3F)nc21 | 100 nM | – |
| CC(C)(C)n1c(Nc2ccccc2Cl)nc2cnc(Nc3c(F)cccc3F)nc21 | > 1000 nM | – |
| CCn1c(C(=O)c2ccccc2F)nc2cnc(Oc3c(F)cccc3F)nc21 | 207 nM | – |
| O=c1ncn2nc(Sc3ccc(F)cc3F)ccc2c1-c1c(Cl)cccc1Cl [NEFLAMAPIMOD] | 56 nM | – |
| CCn1c(C(O)c2ccccc2Cl)nc2cnc(Oc3c(F)cccc3F)nc21 (configuration not stated) | 169 nM | – |

— ChEMBL document CHEMBL1145303, “The development of novel C-2, C-8, and N-9 trisubstituted purines as inhibitors of TNF-alpha production” (Bioorg Med Chem Lett, 2006)
